Activity calls are given as the source filed them. The calls are words filed in the database; no cut-off is given here.
Assays:
[1] = test system: HL-60; assay: Antiproliferative activity against human mitochondrial gene-knockout HL60 cells after 48 hrs by MTT assay; assay type: functional, cell-based; settings: HL-60, 48 h
Procedure, shortened: (§1)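 HL60 cells were grown in RPMI-1640 with 5% FBS. The mtDNA-knockout line was derived by 6−8 weeks in ethidium bromide (50 ng/mL) and kept with 50 μg/mL uridine and 1 mM pyruvate. Compound in DMSO was serially diluted 3-fold in RPMI […], in triplicate. Cells at 0.2 × 10⁶/mL final ran 48 h at 37 °C, 5% CO₂. MTT was added for 2 h, then overnight lysis, read at A570. IC50 is a dose-response mean ± SEM (n = 2/3).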

[2] = test system: HL-60; assay: Antiproliferative activity against human HL60 cells after 48 hrs by MTT assay; assay type: functional, cell-based; settings: HL-60, 48 h; procedure, shortened: as §1
[3] = Inhibition of tPMET complex in human mitochondrial gene-knockout HL60 cells after 30 mins by WST-1/mPMS reduction assay; assay type: cell-based; settings: HL-60, 0.5 h
Procedure, shortened: (§2)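 Exponential-phase cells were resuspended in HBSS at 1.0 × 10⁶ cells/mL final. Compound in DMSO was serially diluted 10-fold in HBSS from 200 μM, in triplicate, and preincubated 30 min at 37 °C, 5% CO₂. WST-1 (500 μM final) with mPMS (20 μM final) was then added. Reduction was read in real time at 450 nm over 40 min. IC50 is a dose-response mean ± SEM (n = 2/3).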

[4] = Inhibition of tPMET complex in human HL60 cells after 30 mins by WST-1/mPMS reduction assay; assay type: cell-based; settings: HL-60, 0.5 h; procedure, shortened: as §2
[5] = test system: HL-60; assay: Cell cycle arrest in human mitochondrial gene-knockout HL60 cells assessed as accumulation at G2 phase at 30 uM after 24 hrs by propidium iodide staining-based flow cytometric analysis (reference value: 18 %); assay type: functional
[6] = test system: HL-60; assay: Cell cycle arrest in human mitochondrial gene-knockout HL60 cells assessed as accumulation at S phase at 30 uM after 24 hrs by propidium iodide staining-based flow cytometric analysis (reference value: 24 %); assay type: functional
[7] = test system: HL-60; assay: Cell cycle arrest in human mitochondrial gene-knockout HL60 cells assessed as accumulation at G1 phase at 30 uM after 24 hrs by propidium iodide staining-based flow cytometric analysis (reference value: 55 %); assay type: functional
[8] = test system: HL-60; assay: Cell cycle arrest in human mitochondrial gene-knockout HL60 cells assessed as accumulation at sub G1 phase at 30 uM after 24 hrs by propidium iodide staining-based flow cytometric analysis (reference value: 3 %); assay type: functional
[9] = test system: HL-60; assay: Cell cycle arrest in human HL60 cells assessed as accumulation at G2 phase at 30 uM after 24 hrs by propidium iodide staining-based flow cytometric analysis (reference value: 22 %); assay type: functional
[10] = test system: HL-60; assay: Cell cycle arrest in human HL60 cells assessed as accumulation at G1 phase at 30 uM after 24 hrs by propidium iodide staining-based flow cytometric analysis (reference value: 38 %); assay type: functional
[11] = test system: HL-60; assay: Cell cycle arrest in human HL60 cells assessed as accumulation at sub G1 phase at 30 uM after 24 hrs by propidium iodide staining-based flow cytometric analysis (reference value: 11 %); assay type: functional
[12] = test system: HL-60; assay: Cell cycle arrest in human HL60 cells assessed as accumulation at S phase at 30 uM after 24 hrs by propidium iodide staining-based flow cytometric analysis (reference value: 28 %); assay type: functional
[13] = test system: HL-60; assay: Induction of apoptosis in human HL60 cells at 30 uM after 24 hrs by propidium iodide staining-based flow cytometric analysis; assay type: functional, cell-based
[14] = test system: HL-60; assay: Induction of apoptosis in human mitochondrial gene-knockout HL60 cells at 30 uM after 72 hrs by propidium iodide staining-based flow cytometric analysis; assay type: functional, cell-based

Structure (SMILES)	IC50 [1] [µM]	IC50 [2] [µM]	IC50 [3] [µM]	IC50 [4] [µM]	Activity [5] [%]	Activity [6] [%]	Activity [7] [%]	Activity [8] [%]	Activity [9] [%]	Activity [10] [%]	Activity [11] [%]	Activity [12] [%]	Activity [13]	Activity [14]
COC1=C(OC)C(=O)C(CCCCCCCCCCN2CCOCC2)=C(C)C1=O	15	3	46	33	–	–	–	–	–	–	–	–	–	–
COC1=C(OC)C(=O)C(CCCCCCCCCC[N+](C)(Cc2ccccc2)Cc2ccccc2)=C(C)C1=O.[I-]	3	3	47	10	0	0	35	0	10	24	57	8	Active	–
COC1=C(OC)C(=O)C(CCCCCCCCCCn2cc[n+](Cc3ccccc3)c2)=C(C)C1=O	5	2	68	9	–	–	–	–	–	–	–	–	–	–
COC1=C(OC)C(=O)C(CCCCCCCCCCOCc2cccc(S(=O)(=O)O)c2)=C(C)C1=O	120	143	70	81	–	–	–	–	–	–	–	–	–	–
COC1=C(OC)C(=O)C(CCCO)=C(C)C1=O	15	13	92	> 200	–	–	–	–	–	–	–	–	–	–
COC1=C(OC)C(=O)C(CCCCCCCCCCOc2cc(O)cc(O)c2)=C(C)C1=O	63	16	13	6	–	–	–	–	–	–	–	–	Active	Active
COC1=C(OC)C(=O)C(CCCCCCCCCCn2ccnc2)=C(C)C1=O	15	3	33	14	–	–	–	–	–	–	–	–	–	–

Further lines, with some results ahead:

IC50 [1] [µM]	IC50 [2] [µM]	Structure (SMILES)	IC50 [3] [µM]	IC50 [4] [µM]	Activity [5] [%]	Activity [6] [%]	Activity [7] [%]	Activity [8] [%]	Activity [9] [%]	Activity [10] [%]	Activity [11] [%]	Activity [12] [%]	Activity [13]	Activity [14]
44	35	COC1=C(OC)C(=O)C(CCCCCCCCCCn2cc[n+](C)c2)=C(C)C1=O	78	23	–	–	–	–	–	–	–	–	–	–
> 200	36	COC1=C(OC)C(=O)C(CCCCCCCCCCO)=C(C)C1=O [IDEBENONE]	70	77	15	36	36	99	35	51	12	2	–	–
3	2	COC1=C(OC)C(=O)C(CCCCCCCCCC[N+](Cc2ccccc2)(Cc2ccccc2)Cc2ccccc2)=C(C)C1=O	54	14	–	–	–	–	–	–	–	–	Active	–
> 200	> 200	COC1=C(OC)C(=O)C(CCCCCCCCCCc2c(O)cc(O)cc2O)=C(C)C1=O	9	21	–	–	–	–	–	–	–	–	–	–
8	13	COC1=C(OC)C(=O)C(CCCCCO)=C(C)C1=O	123	> 200	–	–	–	–	–	–	–	–	–	–
> 200	33	COC1=C(OC)C(=O)C(CCCCCCCCCCN(Cc2ccccc2)Cc2ccccc2)=C(C)C1=O	> 200	> 200	–	–	–	–	–	–	–	–	–	–
> 200	> 200	COC1=C(OC)C(=O)C(CCCOCc2cccc(S(=O)(=O)O)c2)=C(C)C1=O	> 200	> 200	–	–	–	–	–	–	–	–	–	–
> 200	1	COC1=C(OC)C(=O)C(CCCCCCCCCC[N+]2(C)CCOCC2)=C(C)C1=O	> 200	122	–	–	–	–	–	–	–	–	–	–

— ChEMBL document CHEMBL2321757, “Anti-leukemic activity of ubiquinone-based compounds targeting trans-plasma membrane electron transport” (J Med Chem, 2013)
